# In ChEMBL document CHEMBL3856290, “Discovery of TAK-272: A Novel, Potent, and Orally Active Renin Inhibitor” (ACS Med Chem Lett, 2016):
# Where a name gives a salt, the structure may show the parent alone. Activity calls are given as the source filed them. The rule behind the calls is not given here.
# Experiments:
# Renin [1] = target: T1, Renin (Homo sapiens, UniProt P00797); assay: Inhibition of recombinant human preprorenin expressed in human 293F cells using angiotensinogen as substrate preincubated for 10 mins followed by substrate addition measured after 30 mins by ELISA
# T1 sequence (P00797 whole entry): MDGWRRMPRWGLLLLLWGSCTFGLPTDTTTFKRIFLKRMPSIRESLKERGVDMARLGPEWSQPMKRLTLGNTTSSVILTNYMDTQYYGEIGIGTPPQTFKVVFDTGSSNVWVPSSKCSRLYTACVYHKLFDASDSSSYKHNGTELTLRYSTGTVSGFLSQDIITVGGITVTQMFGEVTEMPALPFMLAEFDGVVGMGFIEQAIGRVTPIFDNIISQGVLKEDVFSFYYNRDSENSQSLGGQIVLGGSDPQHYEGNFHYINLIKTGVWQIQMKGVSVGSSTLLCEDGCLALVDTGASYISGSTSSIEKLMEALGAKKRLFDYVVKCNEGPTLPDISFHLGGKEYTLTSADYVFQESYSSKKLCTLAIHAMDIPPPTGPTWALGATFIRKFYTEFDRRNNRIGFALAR
# Renin [2] = target: T1, Renin; assay: Inhibition of renin in human plasma by radioimmunoassay; type: cell-free
# [3] = Plasma clearance in non-fasted rat at 0.1 mg/kg, iv or 1 mg/kg, po administered through cassette dosing by LC/MS/MS analysis; type: ADME, organism-based; conditions: in vivo
# In short: (§1)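 Cassette dosing to non-fasted rats, either 0.1 mg/kg iv or 1 mg/kg po. Blood was sampled after dosing and spun to plasma. Plasma was deproteinized and centrifuged, and compound levels in the supernatant were measured by LC/MS/MS.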
# [4] = Oral bioavailability in non-fasted rat at 1 mg/kg administered through cassette dosing by LC/MS/MS analysis; type: ADME, organism-based; conditions: in vivo; in short: as §1
# [5] = Inhibition of pepsin (unknown origin); set-up: species or system Homo sapiens
# Cathepsin D = Cathepsin D (Homo sapiens, UniProt P07339); assay: Inhibition of cathepsin D (unknown origin)
# Sequence of Cathepsin D (P07339 65-162 limits assumed): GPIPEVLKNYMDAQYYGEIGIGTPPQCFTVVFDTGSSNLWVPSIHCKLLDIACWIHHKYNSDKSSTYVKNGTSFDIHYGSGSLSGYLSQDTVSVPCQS
# Sequence of Cathepsin D (P07339 169-412 limits assumed): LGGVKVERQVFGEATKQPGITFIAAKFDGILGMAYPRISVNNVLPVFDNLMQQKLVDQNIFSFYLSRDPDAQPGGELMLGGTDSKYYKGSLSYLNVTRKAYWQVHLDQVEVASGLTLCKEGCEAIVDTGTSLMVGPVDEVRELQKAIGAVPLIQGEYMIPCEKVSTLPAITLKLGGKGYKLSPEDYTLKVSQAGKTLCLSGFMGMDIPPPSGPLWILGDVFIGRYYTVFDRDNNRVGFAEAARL
# Rattus norvegicus [6] = assay: Antihypertensive activity in human angiotensinogen and renin double transgenic rat model assessed as reduction in systolic blood pressure at 3 mg/kg, po after 5 hrs by tail-cuff method; type: functional, organism-based
# In short: (§2)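 Male hAOPEN-hREN double transgenic rats, 5 weeks old. Drugs were dissolved in 0.5% methylcellulose and given orally; vehicle-dosed rats served as controls. Systolic pressure was read by tail-cuff before dosing and at 5 and 24 h after dosing.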
# Rattus norvegicus [7] = assay: Antihypertensive activity in human angiotensinogen and renin double transgenic rat model assessed as reduction in systolic blood pressure at 10 mg/kg, po after 5 hrs by tail-cuff method; type: functional, organism-based; in short: as §2
# Rattus norvegicus [8] = assay: Antihypertensive activity in human angiotensinogen and renin double transgenic rat model assessed as reduction in systolic blood pressure at 10 mg/kg, po after 24 hrs by tail-cuff method; type: functional, organism-based; in short: as §2
# Rattus norvegicus [9] = assay: Antihypertensive activity in po dosed human angiotensinogen and renin double transgenic rat model assessed as reduction in systolic blood pressure after 5 to 24 hrs by tail-cuff method; type: functional, organism-based; in short: as §2
# Rattus norvegicus [10] = assay: Antihypertensive activity in human angiotensinogen and renin double transgenic rat model assessed as reduction in systolic blood pressure at 75 mg/kg, po after 5 hrs by tail-cuff method; type: functional, organism-based; in short: as §2
# Rattus norvegicus [11] = assay: Antihypertensive activity in human angiotensinogen and renin double transgenic rat model assessed as reduction in systolic blood pressure at 75 mg/kg, po after 24 hrs by tail-cuff method; type: functional, organism-based; in short: as §2
# [12] = AUC in non-fasted rat at 1 mg/kg, po administered through cassette dosing by LC/MS/MS analysis; type: ADME, organism-based; conditions: in vivo; in short: as §1
SMILES,IC50 (Renin [1]),IC50 (Renin [2]),other results
COC(=O)[C@H]1CNC[C@@H](N(CC(C)C)C(=O)c2cnc(C(C)(C)C)nc2NCc2ccco2)C1 (racemic),0.44 nM,1.4 nM,
COCCCNc1nc(C(C)(C)C)ncc1C(=O)N(CC(C)C)[C@@H]1CNC[C@H](C(=O)N2CCOCC2)C1,,,CL [3]: 92.32 mL/min/kg; F [4]: < 1%
CC(C)CN(C(=O)c1cnc(C(C)(C)C)nc1NCc1ccco1)[C@H]1CCCNC1,0.58 nM,4.6 nM,
COCCCNc1nc(C(C)(C)C)ncc1C(=O)N(CC(C)C)[C@@H]1CNC[C@H](C(=O)OC)C1,2.6 nM,5.2 nM,
COCCCCn1c(C(=O)N(CC(C)C)[C@@H]2CNC[C@H](C(=O)N3CCOCC3)C2)nc2ccccc21 [IMARIKIREN HYDROCHLORIDE],,,IC50 [5]: > 10000 nM; IC50 (Cathepsin D): > 10000 nM; Activity (Rattus norvegicus [6]): Active; Activity (Rattus norvegicus [7]): Active; Activity (Rattus norvegicus [8]): Active; Activity (Rattus norvegicus [9]): Dose-dependent effect
COCCCNc1nc(C(C)(C)C)ncc1C(=O)N(CC(C)C)[C@@H]1CNC[C@H](C(N)=O)C1,1.4 nM,4.5 nM,
COC(=O)[C@@H]1CNC[C@H](N(CC(C)C)C(=O)c2cnc(C(C)(C)C)nc2NCc2ccco2)C1,1.2 nM,> 10 nM,
COCCCOc1cc(C[C@@H](C[C@H](N)[C@@H](O)C[C@H](C(=O)NCC(C)(C)C(N)=O)C(C)C)C(C)C)ccc1OC,,,Activity (Rattus norvegicus [10]): Active; Activity (Rattus norvegicus [11]): Active
COC(=O)[C@H]1CNC[C@@H](N(CC(C)C)C(=O)c2cnc(C(C)(C)C)nc2NCc2ccco2)C1,0.039 nM,0.35 nM,
CCCCCCc1nc(C(C)(C)C)ncc1C(=O)N(CC(C)C)[C@@H]1CNC[C@H](C(=O)N2CCOCC2)C1,,,CL [3]: 40.12 mL/min/kg; AUC [12]: 20.9 ng·h/mL; F [4]: 5%
COC(=O)[C@@H]1CNC[C@@H](N(CC(C)C)C(=O)c2cnc(C(C)(C)C)nc2NCc2ccco2)C1 (relative stereo),3.3 nM,10 nM,
